{"source": "ChEMBL document CHEMBL2177045", "about": "“Chemical subtleties in small-molecule modulation of peptide receptor function: the case of CXCR3 biaryl-type ligands” (J Med Chem, 2012)", "key": {"[1]": {"target": "T1, C-X-C chemokine receptor type 3 (Homo sapiens) (UniProt P49682)", "T1 sequence (whole entry)": "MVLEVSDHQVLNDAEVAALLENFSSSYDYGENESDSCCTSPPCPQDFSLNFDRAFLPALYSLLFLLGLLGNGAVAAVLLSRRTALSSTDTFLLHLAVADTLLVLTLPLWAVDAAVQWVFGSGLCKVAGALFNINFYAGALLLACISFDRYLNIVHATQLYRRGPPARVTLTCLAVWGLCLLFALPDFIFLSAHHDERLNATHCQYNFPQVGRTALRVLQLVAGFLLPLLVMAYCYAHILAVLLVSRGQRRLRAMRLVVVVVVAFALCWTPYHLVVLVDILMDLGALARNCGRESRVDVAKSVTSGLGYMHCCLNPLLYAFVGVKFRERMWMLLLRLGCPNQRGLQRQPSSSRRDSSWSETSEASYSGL", "assay": "Agonist activity at CXCR3 expressed in HEK293 cells by [35S]GTPgamma binding assay relative to CXCL11", "format": "functional, cell-based", "summary_of_the_method": "(§1)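 Membranes (5 μg/well) from HEK293 cells stably expressing CXCR3, incubated with CXCL11 or ligands. Buffer 50 mM HEPES, 10 mM MgCl2, 100 mM NaCl, pH 7.2, with 3 μM GDP and 300 pM [35S]GTPγS, 1 h at room temperature. Filtered on GF/B, incorporated label counted. Response normalized to CXCL11 (α = 1) to give relative efficacy; mean ± SEM of ≥3 independent experiments.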"}, "[2]": {"target": "T2, C-X-C chemokine receptor type 3 (Homo sapiens, UniProt P49682)", "T2 sequence (P49682 whole entry)": "T1 sequence (whole entry)", "assay": "Displacement of [125I]CXCL10 from CXCR3 expressed in HEK293 cells", "format": "cell-based", "summary_of_the_method": "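Competition binding against [125I]CXCL10 using membranes from HEK293 cells stably expressing CXCR3. Affinities reported as pKi; mean ± SEM of at least three independent experiments.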"}, "[3]": {"target": "T2, C-X-C chemokine receptor type 3", "assay": "Agonist activity at CXCR3 expressed in HEK293 cells by [35S]GTPgamma binding assay", "format": "functional, cell-based", "summary_of_the_method": "as §1"}, "[4]": {"target": "T1, C-X-C chemokine receptor type 3 (Homo sapiens)", "assay": "Agonist activity at CXCR3 expressed in HEK293 cells by CRE-luciferase reporter gene assay", "format": "functional, cell-based", "summary_of_the_method": "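HEK293 cells stably expressing CXCR3, transfected with a CRE-luciferase reporter plasmid. Medium swapped for serum-free medium with 0.05% BSA plus ligands for 5 h. Then replaced by luciferin substrate solution (Tris-phosphate pH 7.8, glycerol, Triton X-100, DTT, MgCl2, 825 μM ATP, beetle luciferin) and luminescence read.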"}, "[5]": {"target": "T1, C-X-C chemokine receptor type 3 (Homo sapiens)", "assay": "Agonist activity at CXCR3 expressed in HEK293 cells in presence of CXCR3 antagonist (R)-N-(1-(3-(4-ethoxyphenyl)-4-oxo-3,4-dihydropyrido[2,3-d]pyrimidin-2-yl)ethyl)-2-(4-fluoro-3-(trifluoromethyl)phenyl)-N-(pyridin-3-ylmethyl)acetamide by [35S]GTPgamma binding assay", "format": "functional, cell-based", "summary_of_the_method": "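[35S]GTPγS incorporation on membranes (5 μg/well) of HEK293 cells stably expressing CXCR3. Buffer 50 mM HEPES, 10 mM MgCl2, 100 mM NaCl, pH 7.2, 3 μM GDP, 300 pM [35S]GTPγS, 1 h at room temperature. In antagonist mode, antagonist added 30 min before [35S]GTPγS. Read by filtration and counting.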"}}, "note": "The source made the active and inactive calls. The rule behind the calls is not given here."}
{"smiles": "CC1(C)[C@H]2CC=C(C[N+](C)(C)Cc3ccc(-c4ccccc4)c(Cl)c3)[C@@H]1C2", "values": [{"measurement": "Ratio", "setting": "[1]", "result": 0.06}, {"measurement": "Ki", "setting": "[2]", "result": 631, "unit": "nM"}]}
{"smiles": "CC1(C)[C@H]2CC=C(C[N+](C)(C)Cc3ccc(-c4cccc(Br)c4)cc3)[C@@H]1C2", "values": [{"measurement": "Ratio", "setting": "[1]", "result": 0.08}, {"measurement": "Ki", "setting": "[2]", "result": 200, "unit": "nM"}]}
{"smiles": "CC1(C)[C@H]2CC(C[N+](C)(C)Cc3ccc(-c4ccccc4I)cc3)=C[C@@H]1C2", "values": [{"measurement": "Ratio", "setting": "[1]", "result": 1.05}, {"measurement": "EC50", "setting": "[3]", "result": 1580, "unit": "nM"}, {"measurement": "Ki", "setting": "[2]", "result": 200, "unit": "nM"}]}
{"smiles": "CC1(C)[C@H]2CC=C(C[N+](C)(C)Cc3ccc(-c4c(Cl)cccc4Cl)cc3)[C@@H]1C2", "values": [{"measurement": "Ratio", "setting": "[1]", "result": 0.42}, {"measurement": "EC50", "setting": "[3]", "result": 2000, "unit": "nM"}, {"measurement": "Ki", "setting": "[2]", "result": 398, "unit": "nM"}]}
{"smiles": "CC1(C)[C@H]2CC=C(C[N+](C)(C)Cc3ccc(-c4cccc(Cl)c4)cc3)[C@@H]1C2", "values": [{"measurement": "Activity", "setting": "[4]", "result": "inactive"}, {"measurement": "Ratio", "setting": "[1]", "result": 0.05}, {"measurement": "Ki", "setting": "[2]", "result": 251, "unit": "nM"}]}
{"smiles": "CC1(C)[C@H]2CC=C(C[N+](C)(C)Cc3ccc(-c4ccccc4)cc3)[C@@H]1C2", "values": [{"measurement": "Ratio", "setting": "[1]", "result": 0.11}, {"measurement": "Ki", "setting": "[2]", "result": 631, "unit": "nM"}]}
{"smiles": "Cc1cccc(C)c1-c1ccc(C[N+](C)(C)CC2=CC[C@H]3C[C@@H]2C3(C)C)cc1", "values": [{"measurement": "Ratio", "setting": "[1]", "result": 0.19}, {"measurement": "EC50", "setting": "[3]", "result": 7940, "unit": "nM"}, {"measurement": "Ki", "setting": "[2]", "result": 1000, "unit": "nM"}]}
{"smiles": "CC1(C)[C@H]2CC(C[N+](C)(C)Cc3ccc(-c4cccc(Cl)c4)cc3)=C[C@@H]1C2", "values": [{"measurement": "Ratio", "setting": "[1]", "result": 0.07}, {"measurement": "Ki", "setting": "[2]", "result": 501, "unit": "nM"}]}
{"smiles": "CC1(C)[C@H]2CC=C(C[N+](C)(C)Cc3ccc(-c4ccccc4O)cc3)[C@@H]1C2", "values": [{"measurement": "Ratio", "setting": "[1]", "result": 0.07}, {"measurement": "Ki", "setting": "[2]", "result": 2000, "unit": "nM"}]}
{"smiles": "CC1(C)[C@H]2CC=C(C[N+](C)(C)Cc3ccc(-c4ccccc4F)cc3)[C@@H]1C2", "values": [{"measurement": "Ratio", "setting": "[1]", "result": 0.2}, {"measurement": "EC50", "setting": "[3]", "result": 1260, "unit": "nM"}, {"measurement": "Ki", "setting": "[2]", "result": 501, "unit": "nM"}]}
{"smiles": "CC1(C)[C@H]2CC=C(C[N+](C)(C)Cc3ccc(-c4cccc(Cl)c4)c(Cl)c3)[C@@H]1C2", "values": [{"measurement": "Ratio", "setting": "[1]", "result": 0.03}, {"measurement": "Ki", "setting": "[2]", "result": 501, "unit": "nM"}]}
{"smiles": "Cc1ccccc1-c1ccc(C[N+](C)(C)CC2=CC[C@H]3C[C@@H]2C3(C)C)cc1", "values": [{"measurement": "Ratio", "setting": "[1]", "result": 0.2}, {"measurement": "EC50", "setting": "[3]", "result": 1260, "unit": "nM"}, {"measurement": "Ki", "setting": "[2]", "result": 158, "unit": "nM"}]}
{"smiles": "CCOc1ccc(-n2c([C@@H](C)N(Cc3cccnc3)C(=O)Cc3ccc(F)c(C(F)(F)F)c3)nc3ncccc3c2=O)cc1", "values": [{"measurement": "Ratio", "setting": "[1]", "result": 0}, {"measurement": "Ki", "setting": "[2]", "result": 10, "unit": "nM"}]}
{"smiles": "NCCCC[C@H](NC(=O)[C@@H]1Cc2ccccc2CN1C(=O)CCC(=O)c1ccccc1)C(=O)NCC(c1ccccc1)c1ccccc1", "values": [{"measurement": "Ratio", "setting": "[1]", "result": 0.96}, {"measurement": "Ki", "setting": "[2]", "result": 39.8, "unit": "nM"}]}
{"smiles": "CC1(C)[C@H]2CC=C(C[N+](C)(C)Cc3ccc(Cl)cc3)[C@@H]1C2", "values": [{"measurement": "Ratio", "setting": "[1]", "result": 0.02}]}
{"smiles": "CC1(C)[C@H]2CC=C(C[N+](C)(C)Cc3ccc(-c4ccccc4Cl)c(Cl)c3)[C@@H]1C2", "values": [{"measurement": "Ratio", "setting": "[1]", "result": 0.3}, {"measurement": "EC50", "setting": "[3]", "result": 794, "unit": "nM"}, {"measurement": "Ki", "setting": "[2]", "result": 200, "unit": "nM"}]}
{"smiles": "CC1(C)[C@H]2CC=C(C[N+](C)(C)Cc3ccc(-c4ccccc4I)cc3)[C@@H]1C2", "values": [{"measurement": "Activity", "setting": "[4]", "result": "Active"}, {"measurement": "Activity", "setting": "[5]", "result": "inactive"}, {"measurement": "Ratio", "setting": "[1]", "result": 0.99}, {"measurement": "EC50", "setting": "[3]", "result": 1000, "unit": "nM"}, {"measurement": "Ki", "setting": "[2]", "result": 63.1, "unit": "nM"}]}
{"smiles": "CC1(C)[C@H]2CC=C(C[N+](C)(C)Cc3ccc(-c4ccccc4Br)cc3)[C@@H]1C2", "values": [{"measurement": "Ratio", "setting": "[1]", "result": 0.95}, {"measurement": "EC50", "setting": "[3]", "result": 794, "unit": "nM"}, {"measurement": "Ki", "setting": "[2]", "result": 63.1, "unit": "nM"}]}
{"smiles": "CC1(C)[C@H]2CC[C@@H](C[N+](C)(C)Cc3ccc(-c4ccccc4I)cc3)[C@@H]1C2", "values": [{"measurement": "Ratio", "setting": "[1]", "result": 0.83}, {"measurement": "EC50", "setting": "[3]", "result": 1260, "unit": "nM"}, {"measurement": "Ki", "setting": "[2]", "result": 100, "unit": "nM"}]}
{"smiles": "CC1(C)[C@H]2CC=C(C[N+](C)(C)Cc3ccc(-c4ccccc4Cl)cc3)[C@@H]1C2", "values": [{"measurement": "Activity", "setting": "[5]", "result": "inactive"}, {"measurement": "Ratio", "setting": "[1]", "result": 0.73}, {"measurement": "EC50", "setting": "[3]", "result": 1580, "unit": "nM"}, {"measurement": "Ki", "setting": "[2]", "result": 100, "unit": "nM"}]}
{"smiles": "CC1(C)[C@H]2CC=C(C[N+](C)(C)Cc3ccc(-c4cccc(Cl)c4Cl)cc3)[C@@H]1C2", "values": [{"measurement": "Ratio", "setting": "[1]", "result": 0.31}, {"measurement": "EC50", "setting": "[3]", "result": 631, "unit": "nM"}, {"measurement": "Ki", "setting": "[2]", "result": 398, "unit": "nM"}]}
{"smiles": "CC1(C)[C@H]2CC=C(C[N+](C)(C)Cc3ccccc3)[C@@H]1C2", "values": [{"measurement": "Ratio", "setting": "[1]", "result": 0.04}, {"measurement": "Ki", "setting": "[2]", "result": 2510, "unit": "nM"}]}
{"smiles": "CC1(C)[C@H]2CC[C@@H](C[N+](C)(C)Cc3ccc(-c4cccc(Cl)c4)cc3)[C@@H]1C2", "values": [{"measurement": "Ratio", "setting": "[1]", "result": 0.07}, {"measurement": "Ki", "setting": "[2]", "result": 501, "unit": "nM"}]}
{"smiles": "CC1(C)[C@@H]2CC=C(C[N+](C)(C)Cc3ccc(-c4ccccc4I)cc3)[C@H]1C2", "values": [{"measurement": "Ratio", "setting": "[1]", "result": 0.98}, {"measurement": "EC50", "setting": "[3]", "result": 631, "unit": "nM"}, {"measurement": "Ki", "setting": "[2]", "result": 50.1, "unit": "nM"}]}
{"smiles": "CC1(C)[C@@H]2CC=C(C[N+](C)(C)Cc3ccc(-c4cccc(Cl)c4)cc3)[C@H]1C2", "values": [{"measurement": "Ratio", "setting": "[1]", "result": 0.05}, {"measurement": "Ki", "setting": "[2]", "result": 316, "unit": "nM"}]}
{"smiles": "CC1(C)[C@H]2CC=C(C[N+](C)(C)Cc3ccc(-c4cc(Cl)ccc4Cl)cc3)[C@@H]1C2", "values": [{"measurement": "Activity", "setting": "[4]", "result": "Active"}, {"measurement": "Ratio", "setting": "[1]", "result": 0.64}, {"measurement": "EC50", "setting": "[3]", "result": 5010, "unit": "nM"}, {"measurement": "Ki", "setting": "[2]", "result": 251, "unit": "nM"}]}
{"smiles": "COc1ccccc1-c1ccc(C[N+](C)(C)CC2=CC[C@H]3C[C@@H]2C3(C)C)cc1", "values": [{"measurement": "Ratio", "setting": "[1]", "result": 0.36}, {"measurement": "EC50", "setting": "[3]", "result": 12600, "unit": "nM"}, {"measurement": "Ki", "setting": "[2]", "result": 158, "unit": "nM"}]}
{"smiles": "CC1(C)[C@H]2CC=C(C[N+](C)(C)Cc3ccc4c(c3)Cc3ccccc3-4)[C@@H]1C2", "values": [{"measurement": "Ratio", "setting": "[1]", "result": 0.03}, {"measurement": "Ki", "setting": "[2]", "result": 398, "unit": "nM"}]}
